Data published in ChEMBL document CHEMBL2331403, “Discovery and optimization of a novel series of potent mutant B-Raf(V600E) selective kinase inhibitors” (J Med Chem, 2013).

Columns and labels:
Plasma [1] = test: Fraction unbound in human plasma by LC-MS/MS analysis; format: ADME, cell-free
[2] = Volume of distribution at steady state in Han Wistar rat at 10 mg/kg, po and 3 mg/kg, iv; format: ADME, organism-based; details: in vivo, read-out: Vdss
How it was run: (§1)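 Rat PK study: oral dose 10 mg/kg in 0.1% HPMC; intravenous dose 3 mg/kg in 40% DMA/40% TEG/20% saline. Half-life taken from the iv arm; F not determined where no oral dose was given.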

[3] = Oral bioavailability in Han Wistar rat at 10 mg/kg; format: ADME, organism-based; details: in vivo; how it was run: as §1
Plasma [4] = test: Drug uptake in plasma of po dosed nude mouse xenografted with human A375 cells after 2 hrs; format: ADME, organism-based, A-375; details: in vivo
How it was run: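 A375 xenograft mice given a single oral dose; tumors and plasma harvested 2 h later. Tumor pERK measured by Western blot with equal protein loading, normalized to total ERK, and expressed as percent reduction in pERK.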

Structure (SMILES) | Cp(f) (Plasma [1]) | Vd [2] | bioavailability [3] | Drug uptake (Plasma [4])
CC(=O)NC(C)c1ccc(Nc2ncc3cc(-c4ccncc4)ccc3n2)cc1 (configuration not stated) | 5% |  |  | 
C[C@@H](NC(=O)[C@H]1CCCNC1)c1ccc(Nc2ncc3cc(-c4ccncc4)ccc3n2)cc1 | 1.7% |  |  | 
COCCN(C)c1ccc(Nc2ncc3cc(-c4ccncc4)ccc3n2)cc1 | < 1% |  |  | 
C[C@@H](NC1=CC(=O)CCC1)c1ccc(Nc2ncc3cc(-c4ccncc4)ccc3n2)cc1 | 1.3% | 0.67 L/kg | 17% | 
CC(=O)N[C@H](C)c1ccc(Nc2ncc3cc(-c4ccncc4)c(Cl)cc3n2)cc1 | < 1% |  |  | 
CC(=O)N[C@H](C)c1ccc(Nc2ncc3cc(-c4ccncc4)ccc3n2)cc1 | 6% | 0.8 L/kg | 100% | Dose-dependent effect
CC(=O)N[C@H](C)c1ccc(Nc2ncc3cc(-c4ccncc4)cc(Cl)c3n2)cc1 | < 1% |  |  | 
COCCC(=O)N[C@@H](C)c1ccc(Nc2ncc3cc(-c4ccncc4)ccc3n2)cc1 | < 1% |  |  | 
C[C@@H](NC(=O)C1CCNCC1)c1ccc(Nc2ncc3cc(-c4ccncc4)ccc3n2)cc1 | 3.4% |  |  | 
C[C@@H](NC(=O)C1CCCCN1C)c1ccc(Nc2ncc3cc(-c4ccncc4)ccc3n2)cc1 (mixture of isomers) | 3.8% |  |  | 
C[C@@H](NC(=O)[C@H]1CCCCN1CCO)c1ccc(Nc2ncc3cc(-c4ccncc4)ccc3n2)cc1 | 3.4% |  |  | 
COCCC(=O)N(C)c1ccc(Nc2ncc3cc(-c4ccncc4)ccc3n2)cc1 |  | 0.7 L/kg | 60% | 
CC(=O)N[C@H](C)c1ccc(Nc2ncc3cc(-c4ccncc4)cc(C)c3n2)cc1 | < 1% |  |  | 
COCCNC(C)c1ccc(Nc2ncc3cc(-c4ccncc4)ccc3n2)cc1 (configuration not stated) | 9.4% | 4.9 L/kg | 31% | 
COc1cc2nc(Nc3ccc([C@@H](C)NC(C)=O)cc3)ncc2cc1-c1ccncc1 |  | 0.67 L/kg |  | 
C[C@@H](NC(=O)[C@H]1CCCCN1)c1ccc(Nc2ncc3cc(-c4ccncc4)ccc3n2)cc1 | 5.1% | 13 L/kg | 28% | 
C[C@@H](NC1=CC(=O)NCC1)c1ccc(Nc2ncc3cc(-c4ccncc4)ccc3n2)cc1 | 2.3% |  |  | 
CC(=O)N[C@H](C)c1ccc(Nc2ncc3cc(-c4ccncc4)c(C)cc3n2)cc1 | 1.9% |  |  | 
C[C@@H](NC(=O)[C@H]1CCCN1)c1ccc(Nc2ncc3cc(-c4ccncc4)ccc3n2)cc1 | 1.4% |  |  | 
C[C@@H](NC1=CC(=O)CNC1)c1ccc(Nc2ncc3cc(-c4ccncc4)ccc3n2)cc1 | 3.6% | 7.9 L/kg |  | 
COCCC(=O)N[C@H](C)c1ccc(Nc2ncc3cc(-c4ccncc4)ccc3n2)cc1 | 1.5% |  |  | 
